One compound from ChEMBL document CHEMBL3576792, “Enhancement of antibiotic activity against multidrug-resistant bacteria by the efflux pump inhibitor 3,4-dibromopyrrole-2,5-dione isolated from a Pseudoalteromonas sp” (J Nat Prod, 2015) can be followed below.

Test [1] deals with Escherichia coli K-12. Kind of test: Inhibition of AcrAB-TolC pump in Escherichia coli K-12 AG100 assessed as […] at 16 ug/ml after 60 mins by accumulation assay. The method, boiled down:
(§1)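 AG100 (wild-type K-12) or AG100A (ΔacrAB) grown in Luria broth at 37 °C and 200 rpm to OD600 1.0, PBS-washed, diluted to OD600 0.3. Cells given 2.5 μM H33342 with 22 mM glucose at 37 °C for ~30 min until stable, then compound (0.06–64 μg/mL) added. Fluorescence (Ex 350/Em 460) read for 60 min, background subtracted. Final 4 time points averaged; one-way ANOVA/Dunnett vs Hoechst-only; n = 8.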

Test [2] concerns Escherichia coli. Kind of test: Potentiation of erythromycin-induced antibacterial activity Escherichia coli AG102 overexpressing AcrAB-TolC by p-iodonitrotetrazolium chloride colorimetric assay. The class given is functional.
For test [3], the system named is Escherichia coli. Kind of test: Potentiation of levofloxacin-induced antibacterial activity Escherichia coli AG102 overexpressing AcrAB-TolC assessed as levofloxacin MIC by p-iodonitrotetrazolium chloride colorimetric assay. The class given is functional. The gist of the method: (§2)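 Checkerboard microdilution in Mueller-Hinton broth: two-fold dilutions of antibiotic crossed with dilutions of test compound above, at and below their MICs. Growth was read by INT colorimetric assay, with MIC as the lowest concentration showing no visible growth. FICs and FIC index were derived from these MICs. ΔBC/pABM and ΔBC/pXYM strains were grown with 100 μg/mL ampicillin and 1 mM IPTG.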

Test [4] deals with Escherichia coli. Kind of test: Potentiation of chloramphenicol-induced antibacterial activity Escherichia coli transformed with plasmid carrying MG1655 deltaBC/pABM assessed as chloramphenicol MIC by p-iodonitrotetrazolium chloride colorimetric assay. The class given is functional. The method, boiled down:
as §2

Test [5] relates to Escherichia coli. The experiment in a line: Potentiation of tetracycline-induced antibacterial activity Escherichia coli transformed with plasmid carrying MG1655 deltaBC/pABM by p-iodonitrotetrazolium chloride colorimetric assay. The test is classed as functional.
Test [6] has as its system Escherichia coli K-12. Kind of test: Inhibition of AcrAB-TolC pump in Escherichia coli K-12 AG100 assessed as increase in intracellular H33342 fluorescence at 1 ug/ml after 60 mins by efflux inhibition assay. The test is classed as cell-based. The method, boiled down: (§3)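 AG100 (wild-type K-12) or AG100A (ΔacrAB) cells were grown in Luria broth at 37 °C and 200 rpm to OD600 1.0, PBS-washed and diluted to OD600 0.3. Cells took up 2.5 μM Hoechst 33342 with 22 mM glucose at 37 °C for about 30 min, then compound (0.06–64 μg/mL) or PAβN (15.6 μg/mL) was added. Fluorescence (Ex 350/Em 460 nm) was followed for 60 min and corrected for background. The last four time points were compared to dye-only control by ANOVA with Dunnett's test, run in duplicate.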

Test [7] has as its system Escherichia coli. The experiment in a line: Potentiation of oxacillin-induced antibacterial activity Escherichia coli AG102 overexpressing AcrAB-TolC by p-iodonitrotetrazolium chloride colorimetric assay. The test is classed as functional, organism-based. The method, boiled down:
as §2

Test [8] relates to Escherichia coli. Kind of test: Potentiation of ciprofloxacin-induced antibacterial activity Escherichia coli transformed with plasmid carrying MG1655 deltaBC/pABM assessed as ciprofloxacin MIC by p-iodonitrotetrazolium chloride colorimetric assay. The class given is functional. The gist of the method: as §2
For test [9], the system named is Escherichia coli. Kind of test: Antibacterial activity against Escherichia coli transformed with plasmid carrying MG1655 deltaBC/pABM by p-iodonitrotetrazolium chloride colorimetric assay. The test is classed as functional. The method, boiled down: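 Two-fold broth microdilution in Mueller-Hinton broth, read by p-iodonitrotetrazolium chloride colorimetric assay. MIC is the lowest concentration giving no visible growth. MG1655 ΔacrB ΔtolC strains carrying pABM or pXYM were always cultured with 100 μg/mL ampicillin and 1 mM IPTG. Medium, inoculum and 1% DMSO (final) served as negative control.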

Test [10] concerns Escherichia coli. Kind of test: Potentiation of kanamycin-induced antibacterial activity Escherichia coli transformed with plasmid carrying MG1655 deltaBC/pABM by p-iodonitrotetrazolium chloride colorimetric assay. The class given is functional.
Test [11] deals with Escherichia coli. The experiment in a line: Potentiation of oxacillin-induced antibacterial activity Escherichia coli transformed with plasmid carrying MG1655 deltaBC/pABM assessed as oxacillin MIC by p-iodonitrotetrazolium chloride colorimetric assay. The test is classed as functional, organism-based. The gist of the method: as §2
Test [12] concerns Escherichia coli. The experiment in a line: Potentiation of oxacillin-induced antibacterial activity Escherichia coli transformed with plasmid carrying MG1655 deltaBC/pXYM assessed as oxacillin MIC by p-iodonitrotetrazolium chloride colorimetric assay. The class given is functional. The gist of the method:
as §2

For test [13], the system named is Escherichia coli. The experiment in a line: Potentiation of kanamycin-induced antibacterial activity Escherichia coli AG102 overexpressing AcrAB-TolC by p-iodonitrotetrazolium chloride colorimetric assay. The test is classed as functional.
The test system of test [14] is Escherichia coli. Kind of test: Potentiation of ciprofloxacin-induced antibacterial activity Escherichia coli AG102 overexpressing AcrAB-TolC by p-iodonitrotetrazolium chloride colorimetric assay. The test is classed as functional.
Test [15] concerns Escherichia coli. Kind of test: Effect on intracellular H33342 accumulation in Escherichia coli AG100A delta acrAB mutant at 16 ug/ml after 60 mins by accumulation assay. The test is classed as functional. The gist of the method:
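Cells grown in Luria broth at 37 °C, 200 rpm to OD600 1.0, then washed twice in PBS and diluted in glucose-free PBS to OD600 0.3. H33342 was used at 2.5 μM with 22 mM glucose at 37 °C and allowed to accumulate for ~30 min. Compound was then added and fluorescence (Ex 350/Em 460 nm) followed for 60 min. Values are the mean RFU of the final 4 min, after media-plus-compound background was subtracted. Run in duplicate, n = 8.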

Test [16] deals with Escherichia coli. The experiment in a line: Potentiation of kanamycin-induced antibacterial activity Escherichia coli transformed with plasmid carrying MG1655 deltaBC/pABM assessed as kanamycin MIC by p-iodonitrotetrazolium chloride colorimetric assay. The test is classed as functional. The gist of the method:
as §2

Test [17] relates to Escherichia coli. The experiment in a line: Potentiation of levofloxacin-induced antibacterial activity Escherichia coli transformed with plasmid carrying MG1655 deltaBC/pXYM assessed as levofloxacin MIC by p-iodonitrotetrazolium chloride colorimetric assay. The class given is functional. The method, boiled down:
as §2

Test [18] concerns Escherichia coli. The experiment in a line: Effect on intracellular H33342 accumulation in Escherichia coli AG100A delta acrAB mutant at 4 ug/ml after 60 mins by accumulation assay. The class given is functional. The method, boiled down:
as §1

Test [19] has as its system Escherichia coli K-12. Kind of test: Inhibition of AcrAB-TolC pump in Escherichia coli K-12 AG100 assessed as […] at 0.25 ug/ml after 60 mins by accumulation assay. The gist of the method: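 Cells grown in Luria broth at 37 °C, 200 rpm to OD600 1.0, washed twice in PBS and diluted in glucose-free PBS to OD600 0.3. Cells were given 2.5 μM H33342 with 22 mM glucose at 37 °C for ~30 min until stable, then compound added (0.06–64 μg/mL). Fluorescence (Ex 350/Em 460 nm) was read for 60 min, background subtracted, and the final 4 min averaged (n = 8).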

Test [20] concerns Escherichia coli K-12. Kind of test: Inhibition of AcrAB-TolC pump in Escherichia coli K-12 AG100 assessed as inhibition of H33342 accumulation at 1 ug/ml after 60 mins by accumulation assay. The method, boiled down:
as §1

Test [21] deals with Escherichia coli K-12. Kind of test: Inhibition of AcrAB-TolC pump in Escherichia coli K-12 AG100 assessed as increase in intracellular H33342 fluorescence at 0.06 ug/ml after 60 mins by efflux inhibition assay. The test is classed as cell-based. The gist of the method:
as §3

Test [22] has as its system Escherichia coli. Kind of test: Potentiation of chloramphenicol-induced antibacterial activity Escherichia coli transformed with plasmid carrying MG1655 deltaBC/pXYM by p-iodonitrotetrazolium chloride colorimetric assay. The class given is functional.
Test [23] has as its system Escherichia coli K-12. The experiment in a line: Inhibition of AcrAB-TolC pump in Escherichia coli K-12 AG100 assessed as increase in H33342 accumulation at 64 ug/ml after 60 mins by accumulation assay.

Structures are written as SMILES. Converted amounts (≈) assume the structure as drawn. The source made the active and inactive calls. The calls are words filed in the database; no cut-off is given here.

On to `O=C1NC(=O)C(Br)=C1Br`, for which the RFU with Escherichia coli K-12 [1] was 1170; in the test with Escherichia coli K-12 [6], -247; in the test with Escherichia coli [15], 1100; in the test with Escherichia coli [18], 1200; in the test with Escherichia coli K-12 [19], 796; with Escherichia coli K-12 [20] it was 1010. Further, the figures for the RFU in the test on Escherichia coli K-12 [21] and with Escherichia coli K-12 [23] were -422 and 1200, respectively. The “fractional inhibitory concentration index (FICI)” value in the test on Escherichia coli [2] is given as 0.38; with Escherichia coli [5] it was 1; with Escherichia coli [10], 0.75; with Escherichia coli [13], 0.27; in the test with Escherichia coli [14] it was 0.5; with Escherichia coli [22] it was 0.19. The MIC in the test with Escherichia coli [3] came out at 128 µg/mL; in the test on Escherichia coli [4], 128 µg/mL; with Escherichia coli [8], 64 µg/mL; with Escherichia coli [9] it was 256 µg/mL (≈ 1000 µM); in the test with Escherichia coli [12] it was 64 µg/mL; in the test with Escherichia coli [16], 128 µg/mL. The MIC with Escherichia coli [17] worked out at 32 µg/mL. Further, in the test on Escherichia coli [7], the “fractional inhibitory concentration index (FICI)” value was “inactive”. For the same compound, in the test on Escherichia coli [11], the MIC result is “inactive”.

By MIC is commonly meant the least concentration at which growth counts as inhibited.
